Measured values: ChEMBL document CHEMBL2016550, “Synthesis and structure-activity relationships of 1,2,4-triazolo[1,5-a]pyrimidin-7(3H)-ones as novel series of potent β isoform selective phosphatidylinositol 3-kinase inhibitors” (Bioorg Med Chem Lett, 2012)

Experiments:
[1] = Selectivity ratio of IC50 for PI3Kdelta to IC50 for PI3Kbeta
[2] = target: T1, Phosphatidylinositol 4,5-bisphosphate 3-kinase catalytic subunit delta isoform (Homo sapiens, UniProt O00329); test: Inhibition of PI3Kdelta by continuous read time resolved fluorescence resonance energy transfer displacement assay
T1 sequence (O00329 whole entry): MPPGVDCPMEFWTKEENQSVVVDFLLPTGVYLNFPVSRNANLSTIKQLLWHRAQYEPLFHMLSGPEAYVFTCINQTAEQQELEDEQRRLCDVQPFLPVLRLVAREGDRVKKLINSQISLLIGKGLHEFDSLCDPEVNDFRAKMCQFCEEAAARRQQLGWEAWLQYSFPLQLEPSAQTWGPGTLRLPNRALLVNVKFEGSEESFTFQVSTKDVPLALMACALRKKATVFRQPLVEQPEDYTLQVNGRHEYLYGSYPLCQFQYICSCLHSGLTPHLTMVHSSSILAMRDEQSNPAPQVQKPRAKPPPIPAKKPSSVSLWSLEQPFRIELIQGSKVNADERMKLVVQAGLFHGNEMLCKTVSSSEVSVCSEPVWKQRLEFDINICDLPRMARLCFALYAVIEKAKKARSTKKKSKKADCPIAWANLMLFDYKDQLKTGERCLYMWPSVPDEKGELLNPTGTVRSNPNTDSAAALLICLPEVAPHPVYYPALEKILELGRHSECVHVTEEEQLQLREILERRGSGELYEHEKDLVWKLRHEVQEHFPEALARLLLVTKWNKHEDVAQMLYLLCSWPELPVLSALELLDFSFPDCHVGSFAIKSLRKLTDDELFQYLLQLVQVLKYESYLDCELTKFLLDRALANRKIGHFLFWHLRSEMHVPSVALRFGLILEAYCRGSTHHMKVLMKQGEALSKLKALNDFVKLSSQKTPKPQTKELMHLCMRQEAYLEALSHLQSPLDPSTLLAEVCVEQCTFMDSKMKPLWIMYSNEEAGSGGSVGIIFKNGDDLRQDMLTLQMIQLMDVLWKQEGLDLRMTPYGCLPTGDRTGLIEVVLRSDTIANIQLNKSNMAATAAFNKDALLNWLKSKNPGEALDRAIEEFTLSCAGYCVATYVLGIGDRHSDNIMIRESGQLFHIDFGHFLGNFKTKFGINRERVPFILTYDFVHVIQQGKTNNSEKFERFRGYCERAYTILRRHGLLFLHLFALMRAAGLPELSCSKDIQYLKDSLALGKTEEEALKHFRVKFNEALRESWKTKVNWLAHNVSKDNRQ

[3] = target: Phosphatidylinositol 4,5-bisphosphate 3-kinase catalytic subunit gamma isoform (Homo sapiens, UniProt P48736); test: Inhibition of PI3Kgamma by continuous read time resolved fluorescence resonance energy transfer displacement assay
[4] = target: T2, Phosphatidylinositol 4,5-bisphosphate 3-kinase catalytic subunit beta isoform (Homo sapiens, UniProt P42338); test: Inhibition of PI3Kbeta by continuous read time resolved fluorescence resonance energy transfer displacement assay
[5] = target: Phosphatidylinositol 4,5-bisphosphate 3-kinase catalytic subunit alpha isoform (Homo sapiens, UniProt P42336); test: Inhibition of PI3Kalpha by continuous read time resolved fluorescence resonance energy transfer displacement assay
HCC1954 = test: Cytotoxicity against PTEN wild type human HCC1954 cells after 6 days by alamar blue assay; format: functional, cell-based; settings: HCC1954, 144 h
Procedure, shortened: (§1)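 Cells were grown anchorage-independently: a 0.6% agar/medium + 10% FBS bottom layer, cells in 0.3% agar/medium + 10% FBS, and medium + 10% FBS on top. After 16–20 h they were dosed (0.15% final DMSO) for 6 days, with a baseline plate read at dosing. Alamar Blue was added for 6 h and read as fluorescence (ex 530/em 590 nm). Signal from 0.3% Brij 35 background wells was subtracted, values were expressed as % of DMSO control, and fitted with a 4-parameter logistic.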

[6] = target: Serine/threonine-protein kinase mTOR (Homo sapiens, UniProt P42345); test: Inhibition of mTOR
[7] = Inhibition of DNA-PK
[8] = target: T2, Phosphatidylinositol 4,5-bisphosphate 3-kinase catalytic subunit beta isoform; test: Inhibition of PI3K beta-mediated AKT phosphorylation at serine 473 in PTEN wild type human HCC1954 cells; format: cell-based
Procedure, shortened: (§2)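 Breast cancer cells plated and held about 16–20 h, then exposed to compound for 30 min at 0.15% final DMSO. After a Tris wash, cells were lysed in buffer with protease and phosphatase inhibitors. Ser473-pAKT and total AKT were measured by MSD duplex immunoassay, normalised to total AKT (pAKT + AKT signal), and expressed as percent of DMSO control. IC50 from concentration-response fits; means of at least 2 experiments.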

MDA-MB-468 = test: Cytotoxicity against PTEN deficient human MDA-MB-468 cells after 6 days by alamar blue assay; format: functional, cell-based; procedure, shortened: as §1
[9] = Clearance in rat at 0.25 mg/kg, iv; format: ADME, organism-based; set-up: dose 0.25 mg/kg, route intravenous; settings: in vivo
Procedure, shortened: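 Rats given a single IV dose at 0.25 mg/kg, formulated in 1% DMSO with 20% Encapsin in saline. Clearance was calculated after IV administration. Reported values are means of at least 2 experiments.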

[10] = target: T2, Phosphatidylinositol 4,5-bisphosphate 3-kinase catalytic subunit beta isoform; test: Inhibition of PI3K beta-mediated AKT phosphorylation at serine 473 in PTEN deficient human MDA-MB-468 cells after 30 mins; format: cell-based; procedure, shortened: as §2
[11] = Homo sapiens, MDA-MB-468, 144 h, read-out: EC50

T2 sequence (P42338 whole entry, canonical isoform): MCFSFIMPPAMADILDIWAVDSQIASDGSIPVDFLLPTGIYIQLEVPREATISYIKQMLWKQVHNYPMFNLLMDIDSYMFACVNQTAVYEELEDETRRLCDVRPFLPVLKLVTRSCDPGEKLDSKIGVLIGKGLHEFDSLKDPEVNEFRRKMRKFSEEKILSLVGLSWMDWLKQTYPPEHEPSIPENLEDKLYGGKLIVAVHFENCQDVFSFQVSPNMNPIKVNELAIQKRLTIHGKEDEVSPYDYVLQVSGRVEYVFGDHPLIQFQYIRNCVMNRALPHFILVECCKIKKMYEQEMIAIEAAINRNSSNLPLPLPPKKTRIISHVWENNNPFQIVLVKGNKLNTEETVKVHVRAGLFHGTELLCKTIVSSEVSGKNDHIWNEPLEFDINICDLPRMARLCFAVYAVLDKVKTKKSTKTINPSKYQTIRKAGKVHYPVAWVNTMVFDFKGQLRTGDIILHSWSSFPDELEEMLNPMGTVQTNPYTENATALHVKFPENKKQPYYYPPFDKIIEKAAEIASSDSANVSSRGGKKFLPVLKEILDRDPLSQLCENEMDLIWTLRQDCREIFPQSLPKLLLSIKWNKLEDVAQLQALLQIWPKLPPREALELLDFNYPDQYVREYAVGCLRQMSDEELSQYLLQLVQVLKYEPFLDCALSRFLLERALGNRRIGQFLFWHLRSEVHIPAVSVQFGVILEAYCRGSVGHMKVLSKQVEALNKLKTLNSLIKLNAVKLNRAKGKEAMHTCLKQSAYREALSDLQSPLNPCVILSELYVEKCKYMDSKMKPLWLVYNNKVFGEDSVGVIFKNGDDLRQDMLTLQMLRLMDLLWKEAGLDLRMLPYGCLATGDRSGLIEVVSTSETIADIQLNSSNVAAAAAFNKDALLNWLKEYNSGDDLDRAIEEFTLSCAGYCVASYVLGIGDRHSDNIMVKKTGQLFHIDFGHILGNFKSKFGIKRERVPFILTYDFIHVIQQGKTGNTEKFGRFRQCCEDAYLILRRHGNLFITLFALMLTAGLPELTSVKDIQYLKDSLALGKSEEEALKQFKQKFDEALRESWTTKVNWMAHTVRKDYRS
Chain of Phosphatidylinositol 4,5-bisphosphate 3-kinase catalytic subunit alpha isoform (P42336 whole entry, canonical isoform): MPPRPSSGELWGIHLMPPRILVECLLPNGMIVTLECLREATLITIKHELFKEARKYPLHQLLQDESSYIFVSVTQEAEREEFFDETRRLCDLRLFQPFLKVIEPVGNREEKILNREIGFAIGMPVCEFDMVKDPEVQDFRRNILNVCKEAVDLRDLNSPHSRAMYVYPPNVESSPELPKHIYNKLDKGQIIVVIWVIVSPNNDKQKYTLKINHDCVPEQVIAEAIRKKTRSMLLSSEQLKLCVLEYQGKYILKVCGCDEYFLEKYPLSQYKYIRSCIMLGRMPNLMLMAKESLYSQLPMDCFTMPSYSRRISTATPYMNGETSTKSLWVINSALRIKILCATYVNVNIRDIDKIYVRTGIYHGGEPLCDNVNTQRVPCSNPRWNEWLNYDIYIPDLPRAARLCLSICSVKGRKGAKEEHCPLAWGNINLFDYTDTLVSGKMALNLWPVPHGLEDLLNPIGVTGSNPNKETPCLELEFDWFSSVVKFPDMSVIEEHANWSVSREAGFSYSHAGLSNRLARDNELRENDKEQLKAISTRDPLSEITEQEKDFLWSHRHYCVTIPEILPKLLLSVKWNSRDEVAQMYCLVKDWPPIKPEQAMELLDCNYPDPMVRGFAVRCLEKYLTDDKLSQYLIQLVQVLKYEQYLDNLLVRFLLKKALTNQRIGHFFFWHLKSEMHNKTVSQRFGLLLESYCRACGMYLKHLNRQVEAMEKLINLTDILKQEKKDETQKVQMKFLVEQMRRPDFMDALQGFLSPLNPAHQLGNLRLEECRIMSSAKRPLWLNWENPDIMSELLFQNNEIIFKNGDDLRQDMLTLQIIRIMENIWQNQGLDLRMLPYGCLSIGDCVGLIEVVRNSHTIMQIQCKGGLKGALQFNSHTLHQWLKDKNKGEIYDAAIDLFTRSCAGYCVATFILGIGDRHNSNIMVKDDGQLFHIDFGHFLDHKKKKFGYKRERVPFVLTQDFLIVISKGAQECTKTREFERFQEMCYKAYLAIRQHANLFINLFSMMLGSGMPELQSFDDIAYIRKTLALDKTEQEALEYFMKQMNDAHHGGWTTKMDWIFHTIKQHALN
Chain of Phosphatidylinositol 4,5-bisphosphate 3-kinase catalytic subunit gamma isoform (P48736 whole entry, canonical isoform): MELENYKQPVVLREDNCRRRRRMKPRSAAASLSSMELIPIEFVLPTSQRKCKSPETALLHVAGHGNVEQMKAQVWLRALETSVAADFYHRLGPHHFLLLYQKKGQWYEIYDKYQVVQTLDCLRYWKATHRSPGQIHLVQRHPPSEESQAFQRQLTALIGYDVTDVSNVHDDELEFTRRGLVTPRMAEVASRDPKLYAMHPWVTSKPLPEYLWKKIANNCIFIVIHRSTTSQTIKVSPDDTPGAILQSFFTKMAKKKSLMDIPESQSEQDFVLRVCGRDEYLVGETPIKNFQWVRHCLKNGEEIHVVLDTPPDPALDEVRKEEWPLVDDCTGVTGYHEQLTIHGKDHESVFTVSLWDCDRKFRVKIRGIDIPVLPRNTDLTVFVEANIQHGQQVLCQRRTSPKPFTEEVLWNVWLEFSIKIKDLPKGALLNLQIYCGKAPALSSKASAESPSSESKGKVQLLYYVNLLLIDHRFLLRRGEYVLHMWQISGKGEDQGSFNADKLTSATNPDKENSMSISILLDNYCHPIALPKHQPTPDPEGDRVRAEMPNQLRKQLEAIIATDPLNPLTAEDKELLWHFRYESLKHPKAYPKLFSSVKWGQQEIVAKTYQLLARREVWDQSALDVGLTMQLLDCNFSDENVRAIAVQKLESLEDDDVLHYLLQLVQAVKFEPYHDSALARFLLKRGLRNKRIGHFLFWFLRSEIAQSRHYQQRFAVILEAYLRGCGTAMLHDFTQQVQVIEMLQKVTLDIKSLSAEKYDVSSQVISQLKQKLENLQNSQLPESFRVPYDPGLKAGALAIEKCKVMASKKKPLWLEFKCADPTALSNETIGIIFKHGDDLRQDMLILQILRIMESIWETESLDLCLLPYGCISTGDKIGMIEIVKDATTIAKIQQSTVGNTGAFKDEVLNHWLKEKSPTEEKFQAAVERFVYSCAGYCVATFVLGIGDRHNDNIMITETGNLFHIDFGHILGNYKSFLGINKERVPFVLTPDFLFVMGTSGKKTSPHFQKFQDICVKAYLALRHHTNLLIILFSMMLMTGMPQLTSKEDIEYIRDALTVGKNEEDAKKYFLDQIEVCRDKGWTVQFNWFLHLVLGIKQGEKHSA

With `CSc1nn2c(=O)cc(N3CCOC(C)C3)nc2n1Cc1cccc(C(F)(F)F)c1C` (stereo not drawn) the Ratio IC50 [1] was 6, the IC50 [2] was 25 nM and the IC50 [3] was 200 nM. The IC50 [4] was 1 nM and the IC50 [5] was 1300 nM.

With `Cc1nn2c(=O)cc(N3CCOC(C)C3)nc2n1Cc1cccc(Cl)c1Cl` (racemic) the IC50 [2] was 25 nM, the IC50 [3] was 250 nM and the IC50 [4] was 2 nM. The IC50 [5] was 320 nM.

For `CSc1nn2c(=O)cc(-c3ccncc3)nc2n1Cc1cccc(Cl)c1Cl`, the Ratio IC50 [1] was 6, the IC50 [2] was 79 nM and the IC50 [3] was 2000 nM. For the same molecule, the IC50 [4] was 13 nM and the IC50 [5] was 400 nM.

With `Cc1c(Cn2c(C)cn3c(=O)cc(N4CCOCC4)nc23)cccc1C(F)(F)F` the EC50 (HCC1954) was 9700 nM, the IC50 [6] was 32000 nM and the IC50 [7] was 800 nM. It also gave an IC50 [2] of 7.9 nM, an IC50 [4] of 1.3 nM and an IC50 [8] of over 29000 nM.

Work on `Cc1c(Cn2c(C)nn3c(=O)nc(N4CCOCC4)cc23)cccc1C(F)(F)F` yielded an EC50 (MDA-MB-468; [11]) of 210 nM, a clearance [9] of 83 mL/min/kg and an IC50 [10] of 92 nM. It also gave an IC50 [4] of 2 nM.

With `Cc1nn2c(=O)cc(N3CCOCC3)nc2n1Cc1cccc(Cl)c1Cl` the EC50 (MDA-MB-468; [11]) was 170 nM, the Ratio IC50 [1] was 6 and the IC50 [10] was 34 nM. It also gave an IC50 [2] of 50 nM, an IC50 [3] of 500 nM and an IC50 [4] of 1.3 nM. The IC50 [5] was 630 nM.

For `Cc1c(Cn2c(C)nn3c(=O)cc(N4CCOC(C)C4)nc23)cccc1C(F)(F)F` (single isomer, unassigned; enantiomer 1) [listing 1 of 2 here], the Ratio IC50 [1] was 6.

With `Cc1nn2c(=O)cc(N3CCOC(C)C3)nc2n1Cc1cccc(Cl)c1Cl` (stereo in doubt; 6) [listing 1 of 2 here] the Ratio IC50 [1] was 20.

Molecule `Cc1c(Cn2c(C)nn3c(=O)cc(N4CCOC(C)C4)nc23)cccc1C(F)(F)F` (single isomer, unassigned; enantiomer 2) [listing 1 of 2 here] has an EC50 (MDA-MB-468; mda-mb-468, read-out: EC50) of 13 nM, an EC50 (HCC1954) of 2200 nM and an IC50 [6] of 6300 nM. The IC50 [7] was 160 nM, the IC50 [10] was 0.5 nM and the IC50 [2] was 4 nM. The IC50 [3] was 60 nM, the IC50 [4] was 0.3 nM and the IC50 [8] was 2500 nM. For the same molecule, the IC50 [5] was 320 nM.

For `CSc1nn2c(=O)cc(N3CCOCC3)nc2n1Cc1cccc(Cl)c1Cl`, the EC50 (MDA-MB-468; [11]) was 240 nM, the Ratio IC50 [1] was 19 and the IC50 [10] was 13 nM. For the same molecule, the IC50 [2] was 31 nM, the IC50 [3] was 500 nM and the IC50 [4] was 1.6 nM. It also gave an IC50 [5] of 1600 nM.

Molecule `Cc1c(Cn2c(C)nn3c(=O)cc(N4CCOCC4)nc23)cccc1C(F)(F)F` has an EC50 (MDA-MB-468; [11]) of 110 nM, a Ratio IC50 [1] of 6 and a clearance [9] of 130 mL/min/kg. It also gave an IC50 [10] of 1.5 nM, an IC50 [2] of 20 nM and an IC50 [3] of 790 nM. For the same molecule, the IC50 [4] was 0.6 nM and the IC50 [5] was 630 nM.

Molecule `Cc1c(Cn2c(C)nn3c(=O)cc(N4CCOC(C)C4)nc23)cccc1C(F)(F)F` (single isomer, unassigned; enantiomer 1) [listing 2 of 2 here] has an EC50 (MDA-MB-468; mda-mb-468, read-out: EC50) of 310 nM, an IC50 [10] of 7.9 nM and an IC50 [2] of 63 nM. It also gave an IC50 [3] of 790 nM, an IC50 [4] of 3.1 nM and an IC50 [5] of 1600 nM.

In the case of `CSc1nn2c(=O)cc(N3CCOCC3)nc2n1Cc1cccc(C(F)(F)F)c1C`, the EC50 (MDA-MB-468; mda-mb-468) is reported as “Not Active”, the Ratio IC50 [1] is reported as 6 and the IC50 [10] is reported as 5.1 nM. It also gave an IC50 [2] of 25 nM, an IC50 [3] of 1300 nM and an IC50 [4] of 0.4 nM. For the same molecule, the IC50 [5] was 320 nM.

For `Cc1c(Cn2c(C3CC3)nn3c(=O)cc(N4CCOCC4)nc23)cccc1C(F)(F)F`, the EC50 (MDA-MB-468; [11]) was 40 nM, the Ratio IC50 [1] was 6 and the IC50 [10] was 4.1 nM. It also gave an IC50 [2] of 40 nM, an IC50 [3] of 1600 nM and an IC50 [4] of 1.3 nM. The IC50 [5] was 2500 nM.

In the case of `Cc1nn2c(=O)cc(N3CCOC(C)C3)nc2n1Cc1cccc(Cl)c1Cl` (single isomer, unassigned; enantiomer 2), the EC50 (MDA-MB-468; [11]) is reported as 110 nM, the IC50 [10] is reported as 3.4 nM and the IC50 [2] is reported as 40 nM. The IC50 [3] was 500 nM, the IC50 [4] was 1.3 nM and the IC50 [5] was 1000 nM.

`O=c1cc(N2CCOCC2)nc2n(Cc3cccc(Cl)c3Cl)c(C3CC3)nn12` gave an EC50 (MDA-MB-468; [11]) of 260 nM, a Ratio IC50 [1] of 52 and an IC50 [10] of 20 nM. It also gave an IC50 [2] of 130 nM, an IC50 [3] of 2500 nM and an IC50 [4] of 2.5 nM. The IC50 [5] was 2500 nM.

With `Cc1c(Cn2c(C)nn3c(=O)cc(N4CCOC(C)C4)nc23)cccc1C(F)(F)F` (racemic) [listing 1 of 2 here] the Ratio IC50 [1] was 6.

Work on `Cc1nn2c(=O)cc(N3CCOC(C)C3)nc2n1Cc1cccc(Cl)c1Cl` (stereo in doubt; 6) [listing 2 of 2 here] yielded an IC50 [2] of 500 nM, an IC50 [3] of 7900 nM and an IC50 [4] of 25 nM. For the same molecule, the IC50 [5] was 2500 nM.

With `Cc1c(Cn2c(C)nn3c(=O)cc(N4CCOC(C)C4)nc23)cccc1C(F)(F)F` (racemic) [listing 2 of 2 here] the EC50 (MDA-MB-468; mda-mb-468, read-out: EC50) was 55 nM, the IC50 [10] was 2.7 nM and the IC50 [2] was 10 nM. It also gave an IC50 [3] of 160 nM, an IC50 [4] of 1.3 nM and an IC50 [5] of 400 nM.

With `Cc1c(Cn2c(C)nn3c(=O)cc(N4CCOC(C)C4)nc23)cccc1C(F)(F)F` (single isomer, unassigned; enantiomer 2) [listing 2 of 2 here] the Ratio IC50 [1] was over 10.
